The results in this text go back to ChEMBL document CHEMBL4699532, “Decoding the Papain Inhibitor from Streptomyces mobaraensis as Being Hydroxylated Chymostatin Derivatives: Purification, Structure Analysis, and Putative Biosynthetic Pathway” (J Nat Prod, 2020).

Molecules are shown by their SMILES. A value given as a limit tells only on which side of the number the result lay.

One experiment addresses T1, Papain (Carica papaya) (UniProt P00784).
T1 sequence (whole entry): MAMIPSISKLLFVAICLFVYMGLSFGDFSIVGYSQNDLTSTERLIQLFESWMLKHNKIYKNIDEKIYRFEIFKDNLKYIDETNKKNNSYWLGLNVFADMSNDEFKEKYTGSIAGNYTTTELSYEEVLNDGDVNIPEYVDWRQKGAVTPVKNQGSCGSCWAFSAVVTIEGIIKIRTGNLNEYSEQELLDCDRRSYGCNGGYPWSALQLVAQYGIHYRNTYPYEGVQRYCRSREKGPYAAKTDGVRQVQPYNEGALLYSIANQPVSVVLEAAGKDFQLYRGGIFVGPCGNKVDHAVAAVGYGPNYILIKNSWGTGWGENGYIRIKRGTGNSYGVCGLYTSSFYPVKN
The experiment is described as follows: Binding affinity to papaya papain assessed as change in melting temperature at 200 uM incubated for 15 mins by scanning fluorimetry. Put shortly: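 Melting followed by tryptophan fluorescence at 330 and 350 nm during 1 °C/min heating (differential scanning fluorimetry), run in duplicate. Shift taken as difference from the enzyme's melting point.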

For a further experiment, the target named is T2, Papain (Carica papaya, UniProt P00784).
T2 sequence (P00784 whole entry): T1 sequence (whole entry)
In words: Inhibition of papaya papain using cbzFRamc substrate preincubated for 10 mins followed by addition of substrate and measured every 30 sec for 60 mins by fluorescence based assay. Put shortly: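 Papain, 1.5 nM final (added as 15 nM stock), preincubated with inhibitor for 10 min at 30 °C in 50 mM phosphate pH 6.8, 10 mM EDTA, 2 mM DTT. Started with 50 μM cbzFRamc. AMC release read every 30 s for 60 min (ex 350, em 450 nm), in triplicate. IC50 from fitted data.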

The species entered for the next experiment is Homo sapiens. The experiment is described as follows: Binding affinity to chymotrypsin (unknown origin) assessed as change in melting temperature at 200 uM incubated for 15 mins by scanning fluorimetry. Put shortly:
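20 μM chymotrypsin held on ice for 15 min with 200 μM inhibitor in 100 mM Tris pH 7.8, 10 mM CaCl2. Melting followed by tryptophan fluorescence at 330 and 350 nm during 1 °C/min heating (differential scanning fluorimetry), run in duplicate. Shift taken as difference from the enzyme's melting point.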

Experiment [1] is described as follows: Inhibition of chymotrypsin (unknown origin) using sucAAPFamc substrate preincubated for 10 mins followed by addition of substrate and measured every 30 sec for 60 mins by fluorescence based assay. The arrangement: species or system Homo sapiens. The gist of the method: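 Chymotrypsin, 1.5 nM final (added as 15 nM stock), preincubated with inhibitor for 10 min at 30 °C in 100 mM Tris pH 7.8, 10 mM CaCl2. Started with sucAAPFamc (added as 15 μM stock). AMC release read every 30 s for 60 min (ex 350, em 450 nm), in triplicate. IC50 from fitted data.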

With `CC(C)[C@H](NC(=O)[C@@H](NC(=O)N[C@@H](Cc1ccc(O)cc1)C(=O)O)[C@H]1CCNC(=N)N1)C(=O)N[C@H](C=O)Cc1ccc(O)cc1`, the values for the ΔTm on Papain (Carica papaya) and in the experiment listed under Homo sapiens were 0.9 °C and 15.1 °C, respectively. In addition, the values for the IC50 (against Papain; in experiment [1]) were 6.3 nM and 4.8 nM, respectively.

On to `CC(C)[C@H](NC(=O)[C@@H](NC(=O)N[C@@H](Cc1ccc(O)cc1)C(=O)O)[C@H]1CCNC(=N)N1)C(=O)N[C@H](C=O)Cc1ccccc1`, for which the ΔTm – broadly, the shift of the melting midpoint relative to a reference – is 0.9 °C on Papain (Carica papaya) and 13.5 °C in the experiment listed under Homo sapiens. Also, the 50% inhibitory concentration (IC50) (as a rule, the concentration at which inhibition is half-maximal) against Papain amounted to 17.8 nM; in experiment [1], 7 nM.

With `CC(C)[C@H](NC(=O)[C@H](CCCNC(=N)N)NC(=O)N[C@@H](Cc1ccccc1)C(=O)O)C(=O)N[C@H](C=O)CCCNC(=N)N` [ANTIPAIN], the ΔTm on Papain (Carica papaya) amounted to 0.9 °C; in the experiment filed under Homo sapiens, 1.7 °C. For the same molecule, the IC50 was 3.4 nM on Papain and above 30000 nM in experiment [1].

For `CC(=O)N[C@@H](CC(C)C)C(=O)N[C@@H](CC(C)C)C(=O)N[C@H](C=O)CCCNC(=N)N` [LEUPEPTIN], the ΔTm turned out to be 1 °C on Papain (Carica papaya) and 0.2 °C in the experiment filed under Homo sapiens. Besides, the values for the IC50 (against Papain; in experiment [1]) were 2.2 nM and above 30000 nM, respectively.
